High-throughput results: PubChem BioAssay, The Scripps Research Institute Molecular Screening Center
Rows were chosen to be rich in hits. Some 2.7% of all compounds tested hit in one or more screens of this group.
SIAE inh – human SIAE inhibitors, primary screen, biochemical, fluorescence polarization, FP-Rh probe, 1536-well HTS; Sialate O-acetylesterase (Homo sapiens), Q9HAT2; SIAE FP-Rh probe binding; inhibition, % at 9.66 µM; actives 0.69% (n = 370,000); AID 1053197, 2014;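 active = inhibition above a cutoff: mean of compounds within the control limits plus 3 SD of those, cut at about 17% in these data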
ABHD4 inh – ABHD4 inhibitors, primary screen, biochemical, fluorescence polarization, mouse; (Lyso)-N-acylphosphatidylethanolamine lipase (Mus musculus), Q8VD66; purified mABHD4, FP-Rh probe fluorescence polarization; inhibition, % at 8.92 µM; actives 0.54% (n = 370,000);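 active = inhibition exceeding the mean over every tested compound plus 3 SD, cut at about 30% in these data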
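Assay system: Wild-type mouse ABHD4 protein | Medium: HEPES pH 7.0 buffer, 150 mM NaCl, 0.01% Pluronic F-127 | Incubation: Enzyme–compound pre-incubation 45 min, then probe 60 min, both 25 °C | Technique: Fluorescence polarization with parallel and perpendicular emission, 525/598 nm | Evaluation: % inhibition of FP-Rh probe binding versus controls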
PRMT1 FP inh – PRMT1 methyltransferase inhibitors, primary screen, biochemical, fluorescence polarization; Protein arginine N-methyltransferase 1 (Homo sapiens), Q99873; recombinant PRMT1, activity-based probe fluorescence polarization; inhibition, % at 2.79 µM; actives 1.3% (n = 370,000); AID 652257, 2013;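 active = inhibition above about 21% made by adding two undisclosed values, limit read from the data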
HTRA1 inh – HTRA1 serine protease inhibitors, primary screen, biochemical, fluorescence polarization, HTS; Q92743; recombinant HTRA1, FP-rhodamine activity-based probe; inhibition, % at 5.96 µM; actives 0.5% (n = 340,000); AID 504803, 2011; in the data active = inhibition above about 36%
Target sequence (Q92743 whole entry, looked up): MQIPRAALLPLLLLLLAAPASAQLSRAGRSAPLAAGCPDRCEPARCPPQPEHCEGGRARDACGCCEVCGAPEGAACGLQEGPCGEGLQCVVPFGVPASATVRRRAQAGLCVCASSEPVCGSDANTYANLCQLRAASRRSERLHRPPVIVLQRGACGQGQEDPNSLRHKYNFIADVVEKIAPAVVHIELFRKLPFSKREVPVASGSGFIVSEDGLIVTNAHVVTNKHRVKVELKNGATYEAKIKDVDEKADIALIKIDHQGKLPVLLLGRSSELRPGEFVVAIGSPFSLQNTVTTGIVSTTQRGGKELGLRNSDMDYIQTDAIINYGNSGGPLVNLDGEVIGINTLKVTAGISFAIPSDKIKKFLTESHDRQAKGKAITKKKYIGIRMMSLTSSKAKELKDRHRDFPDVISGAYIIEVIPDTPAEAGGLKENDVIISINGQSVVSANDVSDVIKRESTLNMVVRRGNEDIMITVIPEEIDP
TCR-CD3 inh – inhibitors of human TCR-CD3 interaction, primary screen, biochemical, fluorescence, TAMRA-labeled TCR probe; T-cell receptor (TCR); inhibition, % at 9.4 µM; actives 0.37% (n = 360,000); AID 651800, 2012; in the data active = inhibition above about 19%;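 note: recombinant mutant TCR 2C K166C tagged with TAMRA read by polarization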
PRMT1 inh conf – PRMT1 methyltransferase inhibitors, confirmation, biochemical, fluorescence polarization, triplicate | shares compounds with PRMT1 FP inh | recombinant His-PRMT1, activity-based probe fluorescence polarization | inhibition, % at 2.79 µM | actives 42% (n = 3,300);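 active = mean inhibition across replicates above the hit cutoff derived for the earlier primary screen, cut at about 22% in these data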
Each line names hits and unclear results; the compound was inactive in the other large screens (follow-up assays come after a bar, where shown).

O=C1NC(=O)/C(=C/c2cccc3ccccc23)S1	none
O=C1C=CC(=Nc2ccc(F)cc2)O1	PRMT1 FP inh 50.3 | PRMT1 inh conf 79.4
O=C(CSc1nc2ccccc2s1)Nc1cc(S(=O)(=O)N2CCOCC2)ccc1O	PRMT1 FP inh 38 | PRMT1 inh conf 40
C(=C\c1ccccc1)/C=N/Nc1nc2ccccc2s1	none
O=C(C[C@@H]1C/C=C\CC[C@H](Cc2ccc(F)cc2)C(=O)OC[C@@H]2CCCN2C1=O)N[C@H](CO)Cc1ccccc1	none
CCn1c(N)c(C(N)=O)sc1=S	PRMT1 FP inh 26.8 | PRMT1 inh conf inactive
COc1ccc(CCN(C)C2CC(=O)N(c3ccccc3)C2=O)cc1OC (centres undefined)	PRMT1 FP inh 45.6 | PRMT1 inh conf inactive
Cc1c(-c2n[nH]c(=S)n2-c2ccc(C(F)(F)F)cc2)nnn1-c1ccccc1	PRMT1 FP inh 30.0 | PRMT1 inh conf inactive
CC(C)(C)c1cc(C(=O)CCN2CCOCC2)cc(C(C)(C)C)c1O	PRMT1 FP inh 35.9 | PRMT1 inh conf inactive
Cc1ccc(S(=O)(=O)N2C[C@H]3C(=O)C[C@@H](c4ccccc4)N(S(=O)(=O)c4ccccc4[N+](=O)[O-])[C@H]3C[C@H]2c2ccccc2)cc1	none (no result: HTRA1 inh)
CCOC(=O)Cc1c(Sc2ccccc2)c2cc(C)ccc2n1C	none
COc1ccc(N2C(=O)CC(N(C)CCc3ccc(OC)c(OC)c3)C2=O)cc1 (centres undefined)	PRMT1 FP inh 47.6 | PRMT1 inh conf inactive
Cc1cc(OCC(=O)NC(C)c2ccccc2)ccc1[N+](=O)[O-] (centres undefined)	none
CC1=NNC(=O)C1C(c1ccc(Cl)cc1)C(C#N)C#N (centres undefined)	none (no result: HTRA1 inh)
O=C(c1cccc(Br)c1)N1CCC(Oc2cccnc2)CC1	none (no result: HTRA1 inh, TCR-CD3 inh)
CC(=O)C1=C(O)C(=O)N(CCc2c[nH]c3ccccc23)C1c1ccco1 (centres undefined)	PRMT1 FP inh 28 | PRMT1 inh conf inactive
CCN(CC)c1ccc(NC(=O)c2cccc(C)c2)cc1S(=O)(=O)Nc1ccccc1OC	PRMT1 FP inh 33.6 | PRMT1 inh conf inactive
CC(=O)Nc1ccc(SC[C@H](Cc2ccccc2)N2CCN(CCc3ccccc3)CCC2=O)cc1	PRMT1 FP inh 29.2 | PRMT1 inh conf 41.9
CCCCCCCCc1nc(=S)[nH][nH]1	PRMT1 FP inh 27.1 | PRMT1 inh conf 36.6
CN(C1CCCC1)C1CCN(C(=O)CNC(=O)/C=C/c2ccccc2)CC1	none
O=C(/C=C/c1ccc(-c2ccccc2[N+](=O)[O-])o1)c1ccc(F)cc1	PRMT1 FP inh 33.0 | PRMT1 inh conf inactive
O=C(NCCCN1CCCC1=O)C(=O)NCC1OCCCN1S(=O)(=O)c1ccccc1 (centres undefined)	none
OCC1COC(c2ccccc2)=N1 (centres undefined)	none (no result: HTRA1 inh)
O=C1NC[C@H](CCCCN2CCN(CCC3CCCCC3)C(=O)C2=O)N(CC2CCCCC2)C1=O	none (no result: HTRA1 inh)
COc1ccccc1N1C(=O)CC(Sc2ccccc2N)C1=O (centres undefined)	none
Cc1ccccc1NC(=O)COC(=O)c1c[nH]c(=O)[nH]c1=O	none
CC(C)C[C@H]1CN(CCCC[C@H]2CNC(=O)C(=O)N2Cc2ccccc2)C(=O)C(=O)N1CCc1ccc(O)cc1	none (no result: HTRA1 inh)
Cc1ccc(/C=C/C(=O)O)cc1S(=O)(=O)N1CCCCC1	none
COC(=O)C1=CC(=O)C=C(OC)[C@@]12Oc1cc(C)cc(OC)c1C2=O	PRMT1 FP inh 88.4 (no result: HTRA1 inh, TCR-CD3 inh) | PRMT1 inh conf 84.5
CCOC(=O)C1C2C=CC3(CN(c4ccc(Cl)c(F)c4)C(=O)C13)O2 (centres undefined)	none
S=c1[nH]nc(-c2cc(-c3ccccc3)n[nH]2)n1/N=C/c1cccs1	PRMT1 FP inh 28 | PRMT1 inh conf 31
